# TAAR1 agonist: agonists of human TAAR1 | Q96RJ0 | 0.99% of 360,000 active | CHO RD-HGA16 TAAR1, Fluo-8 calcium fluorescence; vehicle wells 0%, saturating PEA agonist 100% | activation, % at 3 µM;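 active = activation above the mean activation of all test compounds in the run plus 3 SD, cut at about 38% in these data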
# Target sequence (Q96RJ0 whole entry, looked up): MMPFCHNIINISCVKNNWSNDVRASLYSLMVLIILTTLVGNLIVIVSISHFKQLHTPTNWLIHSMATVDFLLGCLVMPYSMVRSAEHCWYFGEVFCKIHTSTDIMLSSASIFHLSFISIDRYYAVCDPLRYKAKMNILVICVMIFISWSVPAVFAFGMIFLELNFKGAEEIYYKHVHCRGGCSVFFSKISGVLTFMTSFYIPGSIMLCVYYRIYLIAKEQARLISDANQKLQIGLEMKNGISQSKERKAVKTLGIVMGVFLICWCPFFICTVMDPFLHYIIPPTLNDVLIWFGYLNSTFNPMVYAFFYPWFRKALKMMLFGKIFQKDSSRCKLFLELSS
#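 Signal – calcium-sensitive Fluo-8 signal, excitation 470-495, emission 515-575 nm · System – RD-HGA16 (CHO) cells co-expressing Gα16 and hTAAR1 · Incubation – 17-24 h seeding, 75 min 37 °C dye, 30 min RT · Compound dosing – 3 µM single concentration · Repeats – no replicates (n 1)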
# TAAR1 antagonist: antagonists of human TAAR1. AID 624466. inhibition, % at 3 µM. CHO RD-HGA16 TAAR1, Fluo-8 calcium fluorescence, antagonist. 1.5% of 360,000 active;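 active = inhibition above a per-plate cutoff, the mean inhibition of test compounds on that plate plus 3 SD, cut at about 49% in these data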;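 note: 0% = DMSO plus EC80 beta-PEA response and 100% = DMSO alone without agonist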
#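 System: CHO RD-HGA16 cells bearing hTAAR1. Reagent: EC80 β-phenethylamine stimulus. Schedule: seeding 17-24 h prior, 75-min 37 °C, 30-min RT dye loading. Signal: Fluo-8 intracellular calcium dye fluorescence, real-time kinetic reads. Read-out: % inhibition from peak post-agonist over basal fluorescence ratio. Benchmarks: vehicle wells and EC80 agonist wells. Replicates: n of 1.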
# OXTR potentiator: potentiators of human oxytocin receptor; P30559; CHO-OTR cells, Fluo-8 calcium fluorescence, potentiator mode; 0% = oxytocin EC15, 100% = EC100; activation, % at 3 µM; 0.061% of 320,000 active;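 active = activation above that plate's cutoff, the mean activation of tested compounds plus 3 SD, cut at about 6.6% in these data, passing the limit was not always enough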;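 note: 100% uses oxytocin at 75 nM as the full agonist control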
# Target sequence (P30559 whole entry, looked up): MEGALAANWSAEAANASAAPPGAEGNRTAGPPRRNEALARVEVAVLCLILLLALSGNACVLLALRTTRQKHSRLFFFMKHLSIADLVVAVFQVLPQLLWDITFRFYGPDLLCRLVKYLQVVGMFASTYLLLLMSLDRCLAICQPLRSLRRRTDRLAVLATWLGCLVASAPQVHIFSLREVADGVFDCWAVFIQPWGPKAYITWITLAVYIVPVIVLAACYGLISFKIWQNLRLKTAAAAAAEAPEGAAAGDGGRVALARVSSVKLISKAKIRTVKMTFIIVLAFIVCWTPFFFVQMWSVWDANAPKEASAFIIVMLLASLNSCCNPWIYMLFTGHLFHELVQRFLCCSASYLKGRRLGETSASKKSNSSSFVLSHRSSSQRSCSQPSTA
#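 Measured by – Fluo-8 calcium dye fluorescence · Test system – human OTR in CHO cells · Dosing – one concentration, 3.0 µM compound · Controls – EC15 oxytocin alone as 0%, 75 nM oxytocin as 100% · Evaluation – normalized max/min fluorescence ratio, % activation · Timing – 6 min pre-incubation, 100 s read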
# V1aR counter: counter-screen for oxytocin receptor agonists: human V1a receptor agonists; CHO-V1R cells, Fluo-8 calcium fluorescence, agonist mode; 0% DMSO, 100% 3 nM vasopressin; activation, % at 3 µM; 0.25% of 320,000 active; AID 2797;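 active = activation above the mean activation of all tested compounds plus 3 SD, per screening run, cut at about 20% in these data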;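 note: signal is peak over basal fluorescence ratio across a 100 second FLIPR read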
# OXTR ag: activates the human oxytocin receptor; P30559; CHO-OTR cells, Fluo-8 calcium fluorescence; normalized: DMSO 0%, oxytocin 100%; activation, % at 3 µM; 0.32% of 320,000 active;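 active = activation above the mean of all tested compounds plus 3 SD, cutoff set per screening run, cut at about 20% in these data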;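 note: peak over basal fluorescence ratio from a 100 s FLIPR kinetic read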
# TAAR1 nonsel count: nonselective antagonist in TAAR1 antagonist counter-screen; shares compounds with TAAR1 antagonist; counterscreen cell line, calcium fluorescence, antagonist mode; inhibition, % at 3 µM; 77% of 2,400 active; AID 651780; in the data active = inhibition above about 22%;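 note: CHO-Ga16 host cells stimulated with ATP at an EC80 level; 0% = agonist EC80 plus vehicle and 100% = vehicle without agonist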
# TAAR1 antag conf: confirmation of human TAAR1 antagonists | shares compounds with TAAR1 antagonist | TAAR1-expressing cells, fluorescence antagonist read-out | inhibition, % at 3 µM | 40% of 2,400 active; in the data active = inhibition above about 49%;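 note: CHO-Ga16 host cells challenged with agonist PEA near its EC80; 0% = agonist at EC80 plus vehicle and 100% = vehicle with no agonist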
# Ga16 ag counter-1: nonselective Ga16 agonism, counter-screen; shares compounds with TAAR1 antagonist; Ga16-expressing cells, calcium fluorescence, agonist counterscreen; activation, % at 3 µM; 18% of 2,400 active; AID 651953; in the data active = activation above about 12%;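 note: 0% = vehicle wells and 100% = saturating stimulus response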
# TAAR1 ag count: activates human TAAR1 in antagonist counter-screen; shares compounds with TAAR1 antagonist; hTAAR1 cell line, fluorescence activation, agonist mode; activation, % at 3 µM; 2% of 2,400 active; AID 651955; in the data active = activation above about 37%;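 note: CHO cells stably expressing TAAR1 with calcium dye readout; 0% = DMSO vehicle and 100% = full agonist response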
# TAAR1 ag confirm: human TAAR1 agonism, confirmed; shares compounds with TAAR1 agonist; CHO RD-HGA16 TAAR1, Fluo-8 calcium fluorescence; scaled: DMSO 0%, maximal phenethylamine 100%; activation, % at 3 µM; 82% of 2,400 active; AID 651783;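 active = activation above a cutoff set at the run's mean compound activation plus 3 SD, cut at about 39% in these data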
# Ga16 ag counter-2: counter-screen for TAAR1 agonists: nonselective agonists in parental cells | shares compounds with TAAR1 agonist | CHO-Ga16 parental, Fluo-8 calcium fluorescence; normalized to maximal ATP response, DMSO zero | activation, % at 3 µM | 50% of 2,400 active | AID 651787;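 active = activation above the run cutoff, the mean activation over all tested wells plus 3 SD, cut at about 12% in these data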;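 note: 0% = DMSO wells and 100% = maximal ATP response on the peak over basal ratio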
# TAAR1 desens: TAAR1 response desensitization, agonist counter-screen; AID 651951; CHO RD-HGA16 hTAAR1, Fluo-8 calcium, beta-PEA response inhibition; 46% of 2,400 active; inhibition, % at 3 µM; shares compounds with TAAR1 agonist;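 active = inhibition above the run cutoff, the mean inhibition of all test compounds plus 3 SD, cut at about 49% in these data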;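 note: beta-PEA stimulus applied at its EC80; loss of beta-PEA calcium signal after compound pretreatment read as receptor desensitization; 0% = DMSO with beta-PEA at EC80 and 100% = DMSO alone without agonist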
# Ga16 nonsel ant: nonselective Ga16 antagonism, counter-screen. shares compounds with TAAR1 agonist. CHO-Ga16 ATP-induced calcium, Fluo-8 fluorescence. inhibition, % at 3 µM. 39% of 2,400 active. AID 651952;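 active = inhibition above the plate's mean compound inhibition plus 3 SD, computed per plate, cut at about 22% in these data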;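 note: 0% = EC80 ATP with DMSO and 100% = DMSO wells without ATP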
# An asterisk follows results filed as active; · = no result given; ! = a repeat was not active. Sampled rows, rich in hits. Any-hit rate of the full collection: about 2.3%.
SMILES,TAAR1 agonist,TAAR1 antagonist,OXTR potentiator,V1aR counter,OXTR ag,TAAR1 ag confirm,Ga16 ag counter-2,TAAR1 desens,Ga16 nonsel ant,others
CCCCn1c(O)c(C(C)=NCCc2ccccc2)c(=O)[nH]c1=O,73.1*,33.7,-2.2,-0.1,-1.1,44.5*,3.9,10.7,10.9,
CC12CC(O)C3C(CCC4=CC(=O)CCC43C)C1CCC2=O (stereo not given),8.0,-34.9,·,·,·,·,·,·,·,
COc1ccc(CNCCc2ccccc2F)c(OC)c1C,84.5*,73.2*,-8.9,3.1,7.7,92.7*,8.0,79.6*,10.2,
O=C1NCN(c2ccccc2)C12CCN(C(c1ccccc1OC(F)(F)F)c1nnnn1C1CCCC1)CC2 (stereo not given),-1.0,-29.1,·,·,·,·,·,·,·,
O=C1NC(=O)N(c2ccccc2)C(=O)/C1=C/c1ccc(Sc2ccccc2)o1,·,·,-8.5,1.4,2.2,·,·,·,·,
COc1ccc(CNCCc2c[nH]c3ccccc23)c(OC)c1C,27.5,3.4,-15.0,14.2,11.0,·,·,·,·,
O=C(Nc1ccc(Cl)cc1)Nc1nccs1,50.0*,32.7,-24.7,7.2,8.9,56.2*,7.8,34.3,22.0*,
COC(=O)C1=C(c2cccc(C#N)c2)C[C@@H]2CC[C@H]1N2C(=O)NCc1ccco1,6.6,22.1,-1.3,3.9,0.5,·,·,·,·,
Cc1ccc(-n2c(C)nc3ccccc3c2=O)cc1C,15.1,-5.3,2.1,-0.8,-1.8,·,·,·,·,
COc1cc(O)cc2c1C(=O)OC(C)CCCC(=O)CCC/C=C\2 (stereo not given),55.2*,10.4,-8.3,0.9,0.8,30.0,26.3*,34.8,22.8*,
Cc1ccc(N2C(=O)/C(=C/N3CCN(C(=O)c4ccco4)CC3)C(=O)NC2=S)cc1C,56.1*,-7.2,-0.9,0.8,1.1,73.4*,0.6,5.9,1.9,
CCC(C)N1C(=O)NC(=O)C2(Cc3c(ccc4ccccc34)N(C)C2)C1=O (stereo not given),23.1,56.0*,-6.5,-0.7,-2.7,·,·,·,·,TAAR1 nonsel count=32.9*;TAAR1 antag conf=51.7*;Ga16 ag counter-1=8.8;TAAR1 ag count=7.9
COC(=O)C1=C(c2ccc(F)cc2OCc2ccccc2)C[C@@H]2CC[C@H]1N2C(=O)NCCOc1ccc(OC)cc1,4.8,59.1*,-6.9,2.4,0.3,·,·,·,·,TAAR1 nonsel count=18.2;TAAR1 antag conf=26.1;Ga16 ag counter-1=2.4;TAAR1 ag count=2.1
O=C1NCN(c2ccccc2)C12CCN(C(c1cc3ccccc3o1)c1nnnn1C1CCCCC1)CC2 (stereo not given),0.7,-10.4,·,·,·,·,·,·,·,
CC12CC(=O)C3C(CCC4CC(=O)C=CC43C)C1CCC2=O (stereo not given),-0.2,13.0,·,·,·,·,·,·,·,
CCCCOc1ccc(CCN)cc1Cl,86.6*,67.3*,-6.3,7.0,9.8,98.9*,17.9*,84.1*,12.0,
S=C(NCCc1ccccc1)N1Cc2ccc(Br)cc2-n2nncc2C1,60.5*,34.4,·,·,·,38.2*,2.8,21.7,19.0,
CCCCn1c(=O)c(C(=O)Nc2ccccc2C)c(O)c2ccccc21,·,·,-17.1,0.4,0.5,·,·,·,·,
COc1ccc(CCN)cc1O,46.9*,7.6,-9.8,0.4,0.6,61.7*,-0.2,22.1,9.2,
CCOC(=O)[C@]12Cc3cc(C)ccc3[C@H]1N(C1CCCCC1)C(=O)c1cc(OC)ccc12,3.0,-49.9,·,·,·,·,·,·,·,
CC1CC2(O)c3nonc3CCC2N1O (stereo not given),3.9,-7.6,-1.4,0.2,1.1,·,·,·,·,
O=C1NC(=O)N(c2cccc(Cl)c2)C(=O)/C1=C\c1ccc(Sc2nc3ccccc3[nH]2)o1,117.6*,75.0*,-21.2,57.3*,59.1*,25.7,32.3*,29.2,38.5*,
CCOC(=O)C(O)(c1ccc(NC(=S)NC(=O)c2ccc(Cl)cc2Cl)cc1)C(F)(F)F (stereo not given),78.3*,79.2*,-15.0,33.8*,50.6*,74.5*,44.9*,93.1*,73.2*,
C[C@H]1CCCC(=O)CCC/C=C/c2cc(O)cc(O)c2C(=O)O1,11.9,-21.8,-1.7,0.4,-0.5,·,·,·,·,
Cc1cccc(N2C(=O)/C(=C/N3CCN(C(=O)c4ccco4)CC3)C(=O)NC2=S)c1,49.1*,-13.7,-8.1,1.0,0.5,60.7*,0.4,3.8,4.5,
SMILES,TAAR1 agonist,TAAR1 antagonist,OXTR potentiator,V1aR counter,OXTR ag,TAAR1 ag confirm,Ga16 ag counter-2,TAAR1 desens,Ga16 nonsel ant,others
Cc1cc(C)cc(N2C(=O)NC(=O)/C(=C\c3cccn3-c3ccc(Cl)cc3)C2=O)c1,50.5*,32.4,-9.0,-0.1,-0.2,37.3,12.5*,36.0,20.2,
CC1CCC(NC(=O)CNC(=S)N2CC3CC(C2)c2cccc(=O)n2C3)CC1 (stereo not given),2.6,-14.1,1.5,1.2,0.5,·,·,·,·,
CN1C(=O)/C(=C/c2cccn2-c2ccc3ccccc3c2)C(=O)NC1=S,5.1,31.9,-9.3,-0.2,-1.3,·,·,·,·,
Cc1cccc(CCNCc2cc3ccc(C)cc3[nH]c2=O)c1,82.8*,70.4*,-4.5,0.5,-0.9,99.7*,5.2,93.0*,-0.9,
O=C(NCCN1CCC2(CC1)C(=O)NCN2c1ccccc1)c1ccc(F)cc1F,14.5,5.0,·,·,·,·,·,·,·,
COc1cc(/C=C/[N+](=O)[O-])ccc1O,14.2,5.7,9.4,3.0,0.6,·,·,·,·,
CC(N)Cc1ccc(O)cc1 (stereo not given),96.0*,54.1*!,·,·,·,94.1*,2.5,83.9*,4.6,
O=C(CCc1ccccc1)N1Cc2cc(-c3cccc(F)c3)ccc2-n2nncc2C1,-1.8,15.9,·,·,·,·,·,·,·,
CCCCCn1c(=O)c(C(=O)Nc2ncccc2C)c(O)c2ccccc21,54.1*,10.7,-25.7,39.0*,53.7*,54.0*,86.3*,35.3,43.6*,
